PLCg1 inh – blocks human PLC-gamma1 enzyme activity; P19174; purified PLC-gamma1, fluorogenic substrate, fluorescence; inhibition, % at 12.2 µM; 370,000 tested, 0.84% active; AID 720700; in the data active = inhibition above about 9.5%
DNA FID counter – displaces DNA intercalator in HCV helicase counter-screen; DNA fluorescent intercalator displacement, fluorescence; inhibition, % at 7.9 µM; 290,000 tested, 0.17% active; in the data active = inhibition above about 37%;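 note: 0% = vehicle and 100% = reference compound; higher means more ethidium bromide displaced from hairpin DNA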
PLCb3 inh – PLC-beta3 (human) inhibition, primary screen. Purified PLC-beta3, fluorogenic substrate, fluorescence. inhibition, % at 12.2 µM. 370,000 tested, 0.18% active. AID 720704; in the data active = inhibition above about 11%;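 note: 0% = median of compound wells on plate and 100% = full blocker control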
Tn7 DDE FP – DD(E)-Tn7 binding inhibition, primary FP screen; FP displacement of FITC-Tn7 peptide from fibrin DD(E); 0% = median of compound wells per plate; inhibition, % at 8.3 µM; 370,000 tested, 0.13% active;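 active = inhibition above the mean of compounds falling within the control limits plus 3 SD of them, cut at about 14% in these data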;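 note: 0% = plate median of compound wells and 100% = 10 µM Aha-Tn7 peptide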
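assay system = human clot-derived fibrin DD(E) complex | quantity = Fibrin-DD(E) at 2 µM final | timing = 10 min preincubation, 3 h with tracer, room temperature | signal = fluorescence polarization | measure = percent inhibition | benchmarks = high control wells with 10 µM unlabelled Aha-Tn7 peptide (full inhibition) | replicates = singlicate testing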
DDE Tn6 FP inh – disrupts Tn6 cyclic peptide binding to fibrin D-Dimer-E complex; 370,000 tested, 0.21% active; Fibrin DD(E) TRITC-Tn6 fluorescence polarization displacement; AID 720509; inhibition, % at 8.3 µM; P02675;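 active = inhibition above a per-campaign cutoff: mean of compounds within control limits plus 3 SD, cut at about 15% in these data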;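 note: 0% = median of all compound wells on the plate and 100% = blocking peptide control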
Starred values were filed as active, the others as inactive; i = inactive; · = not tested or not shown; + = active, no number. This is a sample that favours compounds with a hit; in the whole collection about 1.4% have one here.

SMILES | PLCg1 inh | DNA FID counter | PLCb3 inh | Tn7 DDE FP | DDE Tn6 FP inh
Cc1ccc(NC(=O)N(Cc2ccco2)Cc2cc3cc(C)cc(C)c3nc2Cl)cc1 | -1 | -9 | 2 | 0 | 7
CCOc1ccc(Nc2nc(NCC3CCCO3)c3ccccc3n2)cc1 (configuration not stated) | 0 | 39* | -5 | -5 | 3
O=S(=O)(O)c1cc(O)ccc1O | 1 | · | -5 | 1 | 1
C=CCn1cc(CN2CCC(C(=O)Nc3cccc(-c4cccc(Cl)c4)c3)CC2)c(C)n1 | 2 | 41* | -9 | -4 | 0
CCOc1ccc2nc(N(CCCN(C)C)C(=O)c3ccc4c(c3)CCCC4)sc2c1 | 0 | 39* | -10 | 2 | 4
Cc1ccc2c(c1)N(S(=O)(=O)c1ccc(CN3C(=O)c4cccnc4C3=O)s1)CCO2 | 12* | -44 | -4 | 0 | -4
CCC(C)[C@H](NC(=O)N1CCn2c1nc1ccccc12)C(=O)NCCc1ccccc1 (some centres not stated) | 9.9* | -39 | -1 | 0 | 2
COc1ccc(S(=O)(=O)NCC2CCCN(C(=O)C=C(C)C)C2)cc1 (configuration not stated) | 7 | -14 | 2 | -12 | 4
O=C(O)c1ccc2c(c1)C(=O)N(CCC1=CCCCC1)C2=O | 13* | -22 | -1 | 7 | 4
O=C(Nc1cnn(Cc2ccc(F)cc2)c1)c1cnn2c(C(F)F)cc(-c3ccccc3)nc12 | 2 | -3 | 0 | -4 | -3
C=C(C)CNC(=S)N/N=C/c1ccc(NC(C)=O)cc1 | 4 | -5 | -3 | 3 | -9
CCCNC(=O)CSc1n[nH]c(=O)n1CCc1ccccc1 | 0 | -14 | -3 | 4 | -5
CCNS(=O)(=O)c1cc(OC)ccc1OC | 2 | 38* | 4 | -6 | -3
COc1cc(CN2CC(=O)N(c3cccc(Cl)c3C)C2=S)cc(OC)c1OC | 3 | -30 | -4 | 3 | 7
CCC(=O)NC(c1ccc(C)cc1)c1cc([N+](=O)[O-])c2cccnc2c1O (configuration not stated) | 3 | -1 | 2 | 9 | 0
O=C(NCCCN1CCOCC1)c1ccc(CSc2ccc(Cl)cc2)cc1 | 1 | 38* | -6 | -4 | 2
COc1ccc(C(=O)NCC(c2cccs2)N2CCc3ccccc32)cc1OC (configuration not stated) | 0 | · | 0 | 0 | -3
COc1ccccc1C(=O)N(CCC1CCCN1C)c1nc2ccccc2s1 (configuration not stated) | -2 | 42* | -8 | 3 | 1
O=C(NCc1n[nH]c(=S)n1-c1cccc(C(F)(F)F)c1)c1ccc(S(=O)(=O)N2CCCC2)cc1 | 1 | -33 | 2 | 5 | 9
COc1ccc(OCc2n(CC(=O)OC3CC(C)CCC3C(C)C)c3ccccc3[n+]2C)cc1 (configuration not stated) | 3 | 40* | -3 | -6 | 0
c1ccc(-c2cc(NCCN3CCCCC3)c3ccccc3n2)cc1 | -4 | 74* | -6 | 1 | -1
Cc1c(C(=O)O)c(O)cc2c1C(=O)c1c(O)c([C@@H]3O[C@H](CO)[C@@H](O)[C@H](O)[C@H]3O)c(O)c(O)c1C2=O | 5 | · | 2 | 7 | 18*
Cc1nn(CC(=O)N2CCN(c3ccccc3)CC2)c(C)c1[N+](=O)[O-] | 0 | -6 | -6 | 6 | 4
CN(C)CCCn1c2c3ccccc3ccc2c2oc(=O)c3ccccc3c21 | i | · | i | 17* | 8
CC1(C)CC(CCN(Cc2ccccc2)C(=O)c2ccco2)(c2ccccc2)CCO1 (configuration not stated) | 0 | -39 | -4 | 5 | -3
SMILES | PLCg1 inh | DNA FID counter | PLCb3 inh | Tn7 DDE FP | DDE Tn6 FP inh
CC[C@H]1C=C[C@@H](C(C(=O)OC)C(=O)OC)CN1C(C)=O | 25* | · | 4 | -8 | -3
Cc1cc(C)c2nc(NNC(=O)c3ccc(S(=O)(=O)N4CC(C)CC(C)C4)cc3)sc2c1 (configuration not stated) | -89 | -21 | -94 | -4 | -16
COc1ccc(OC)c2sc(N(CCN(C)C)C(=O)/C=C/c3cccs3)nc12 | 2 | 44* | -9 | 1 | -7
Cc1ccccc1Nc1nn2c(=O)c3ccc(C(=O)N4CCCC(C)C4)cc3nc2s1 (configuration not stated) | -2 | · | 0 | 2 | -2
Cn1c(N=Nc2ccc(N3CCOCC3)cc2)[n+](C)c2ccccc21 | 0 | 59* | -6 | -6 | 2
COCCSc1ccccc1C(=O)Nc1ccncc1 | -1 | 0 | 1 | 6 | 4
CCN(c1ccccc1)S(=O)(=O)c1ccc(C(=O)N(CCCN(C)C)c2nc3c(C)cccc3s2)cc1 | -1 | 37* | -7 | -10 | 1
O=C(Nc1ccccc1N1CCOCC1)c1cccnc1Cl | -1 | 47* | -4 | 0 | -1
Cc1noc(C)c1CSc1ccccc1C(=O)OC(C)C(N)=O (configuration not stated) | 0 | -9 | -6 | -4 | 13
Fc1ccc(Nc2ccnc(Nc3ccc(F)cc3)n2)cc1 | -1 | 39* | 0 | -1 | -10
C#CCOCCOCCOCCNc1nc(N2CCN(C(=O)[C@H]([C@@H](C)CC)n3cc([C@@H](N)CC(C)C)nn3)CC2)nc(N2CCN(C(=O)[C@H](Cc3cc4ccccc4[nH]3)n3cc([C@@H](N)Cc4ccc(O)cc4)nn3)CC2)n1 | · | 44* | · | · | ·
C=CC[C@H]1C=C[C@@H](C(C(=O)OC)C(=O)OC)CN1C(C)=O | 20* | · | -2 | 0 | -1
CN(C)CCCNc1cc(-c2ccccc2)nc2cc(-c3cccc(F)c3)nn12 | -449 | 40* | -436 | 5 | -7
O=C(NCc1ccc2c(c1)OCO2)Nc1ccc(F)cc1 | 2 | -3 | -5 | -6 | 0
C[C@@H]1CCC(=O)N(C[C@@H](C)CSc2ccccc2)CC1 | 11* | -36 | 7 | -9 | -4
N#Cc1cc(-c2ccccc2)nc(NN)n1 | -1 | -6 | -5 | 2 | -4

Screens deposited in PubChem BioAssay by The Scripps Research Institute Molecular Screening Center.
